Test [1] is described as follows: Inhibition of HCV NS3 protease by FRET assay. Details: species or system Hepacivirus hominis. In outline:
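Full-length HCV NS3 (protease–helicase/NTPase) protein, protease activity read by FRET. Enzyme at 1 nM incubated 10 min at 30 °C in 50 mM HEPES pH 7.5, 10 mM DTT, 40% glycerol before measurement. Inhibitor Ki given with standard deviation. Wild type and the A156T and D168V variants were tested.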

Another test has as its target NS3 protease (Hepatitis C virus subtype 1b, UniProt Q0ZMF1, A156T). Put plainly: Inhibition of HCV NS3 protease A156T mutant by FRET assay. Details: species or system Hepacivirus hominis. An outline of the steps:
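Protease activity of full-length HCV NS3 (protease–helicase/NTPase) was measured by FRET. 1 nM enzyme was incubated 10 min at 30 °C in 50 mM HEPES pH 7.5, 10 mM DTT, 40% glycerol before read-out.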

Each structure is given as a SMILES string.

For `O=C(O)CNc1nc(Cl)c(-c2ccccc2)n(CC(=O)Nc2ccccc2C(=O)NS(=O)(=O)c2ccc(C(F)(F)F)cc2)c1=O`, the Ki (in general, the equilibrium dissociation constant of an inhibitor or competing ligand from its target) in test [1] was 3 µM; at NS3 protease, 5.6 µM.
Turning to `C=C[C@@H]1C[C@]1(NC(=O)C(c1ccccc1)n1c(C)c(Cl)nc(NC(=O)OC(C)(C)C)c1=O)C(=O)O` (stereo in doubt; 29a), the affinity in test [1], expressed as Ki, was 11 µM.
The molecule `C=C[C@@H]1C[C@]1(NC(=O)C(c1ccccc1)n1c(C)c(Cl)nc(NCC(=O)N(C)C)c1=O)C(=O)NS(=O)(=O)C1CC1` (some centres undefined) came in with an inhibition constant Ki in test [1] of 28 µM.
Still for that read-out and setting: in the case of `Cc1c(Cl)nc(NCC(N)=O)c(=O)n1CC(=O)Nc1ccccc1C(=O)NS(=O)(=O)c1ccc(C(F)(F)F)cc1` it was 18 µM; in that of `C=C[C@@H]1C[C@]1(NC(=O)[C@@H](NC(=O)[C@@H](NC(=O)OC(C)(C)C)C(C)(C)C)c1ccc(OC)cc1)C(=O)NS(=O)(=O)C1CC1`, 5.4 µM.
On to `O=C(O)CNc1nc(Cl)c(Cc2ccccc2)n(CC(=O)Nc2ccccc2C(=O)NS(=O)(=O)c2ccc(C(F)(F)F)cc2)c1=O`, for which the inhibition constant Ki was determined as 1.5 µM in test [1] and 2.5 µM on NS3 protease.
Turning to `C=C[C@@H]1C[C@]1(NC(=O)[C@H](NC(=O)[C@@H](NC(=O)OC(C)(C)C)C(C)(C)C)c1ccc(OC)cc1)C(=O)NS(=O)(=O)C1CC1`, the inhibition constant (Ki) in test [1] was determined as 34 µM.
Same read-out and setting: in the case of `C=C[C@@H]1C[C@]1(NC(=O)C(c1ccccc1)n1c(C)c(Cl)nc(NCCC(C)(C)C)c1=O)C(=O)NS(=O)(=O)C1CC1` (some centres undefined) it was 6.8 µM.
Still for that read-out and setting: the result for `C=C[C@@H]1C[C@]1(NC(=O)C(c1ccccc1)n1c(C)c(Cl)nc(NCCN2CCOCC2)c1=O)C(=O)NS(=O)(=O)C1CC1` (some centres undefined) reads 11 µM.
Turning to `C=C[C@@H]1C[C@]1(NC(=O)C(c1ccccc1)n1c(C)c(Cl)nc(NC(=O)OC(C)(C)C)c1=O)C(=O)NS(=O)(=O)C1CC1` (some centres undefined), the inhibition constant Ki in test [1] was found to be 4.3 µM; at NS3 protease, 5.9 µM.
The molecule `C=C[C@@H]1C[C@]1(NC(=O)C(c1ccc(OC)cc1)n1c(C)c(Cl)nc(NC(=O)OC(C)(C)C)c1=O)C(=O)NS(=O)(=O)C1CC1` (some centres undefined) registered a Ki in test [1] of 7.2 µM.
In the case of `O=C(O)CNc1nc(Cl)cn(C(C(=O)Nc2ccccc2C(=O)NS(=O)(=O)c2ccc(C(F)(F)F)cc2)c2ccccc2)c1=O` (centres undefined), the inhibition constant (Ki) turned out to be 2.3 µM in test [1] and 1.8 µM at NS3 protease.
On the same counts, the results for `Cc1c(Cl)nc(NC(=O)OC(C)(C)C)c(=O)n1C(C(=O)Nc1ccccc1C(=O)NS(=O)(=O)c1ccc(C(F)(F)F)cc1)c1ccccc1` (centres undefined) are 3.8 µM and 1.5 µM.
For `C=C[C@@H]1C[C@]1(NC(=O)C(c1ccccc1)n1c(C)c(Cl)nc(NCC(N)=O)c1=O)C(=O)NS(=O)(=O)C1CC1` (some centres undefined), the inhibition constant Ki in test [1] stood at 12 µM.
Same read-out and setting: the result for `Cc1c(Cl)nc(NC(=O)OC(C)(C)C)c(=O)n1C(C(=O)N[C@@H](CC1CC1)C(=O)NS(=O)(=O)C1CC1)c1ccccc1` (some centres undefined) reads 9.6 µM.
The same measure, in the same setting: in the case of `C=C[C@@H]1C[C@]1(NC(=O)C(c1ccccc1)n1c(C)c(Cl)nc(N)c1=O)C(=O)NS(=O)(=O)C1CC1` (some centres undefined) it was 11 µM.
The same measure, in the same setting: in the case of `C=C[C@@H]1C[C@]1(NC(=O)C(c1ccccc1)n1c(C)c(Cl)nc(NCCc2ccccc2)c1=O)C(=O)NS(=O)(=O)C1CC1` (some centres undefined) it was 8.3 µM.
For `C=C[C@@H]1C[C@]1(NC(=O)C(c1ccccc1)n1c(C)c(Cl)nc(NCC(=O)N2CCOCC2)c1=O)C(=O)NS(=O)(=O)C1CC1` (some centres undefined), affinity in test [1] was put at a Ki of 10 µM.
`C=C[C@@H]1C[C@]1(NC(=O)C(c1ccccc1)n1c(C)c(Cl)nc(NC(=O)OC(C)(C)C)c1=O)C(=O)O` (stereo in doubt; 29b) showed a Ki in test [1] of 13 µM.

For the origin of these results see ChEMBL document CHEMBL1221280, “Discovery of achiral inhibitors of the hepatitis C virus NS3 protease based on 2(1H)-pyrazinones” (Bioorg Med Chem, 2010).
